This note sets out measurements from ChEMBL document CHEMBL1151708, “Isoflavonoid glycosides from the roots of Baphia bancoensis” (2008).

Values after ≈ are worked out from the molar mass of the structure shown.

Holding throughout (assay type): functional
One assay relates to Escherichia coli. Kind of assay: Antibacterial activity against Escherichia coli ATCC 25922 after 18 hrs by liquid microdilution method. The note with it: ATCC 25922, 18 h. Put shortly:
(§1)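 Broth microdilution MIC. Compound dissolved in MeOH at 512 µg/mL, serially diluted 2-fold in Mueller-Hinton medium to 1–128 µg/mL. Each dilution added to wells of Mueller-Hinton medium with standard inoculum; final MeOH below 6%. Plates sealed, agitated, incubated 37 °C, 18 h. MIC is the lowest concentration giving no colour change. Run in triplicate.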

For the next assay, the system named is Pseudomonas aeruginosa. Briefly: Antibacterial activity against Pseudomonas aeruginosa ATCC 27853 after 18 hrs by liquid microdilution method. The note with it: ATCC 27853, 18 h. An outline of the steps: as §1
Another assay has as its system Enterococcus faecalis. Briefly: Antibacterial activity against Enterococcus faecalis ATCC 29212 after 18 hrs by liquid microdilution method. Particulars: ATCC 29212, 18 h. Put shortly: as §1
(Dilution methods test growth across graded concentrations, often in twofold steps.)

The test system of a further assay is Staphylococcus aureus. Kind of assay: Antibacterial activity against Staphylococcus aureus ATCC 2523 after 18 hrs by liquid microdilution method. Particulars: ATCC 2523, 18 h. An outline of the steps: as §1

With `COc1ccc(-c2coc3cc(O[C@@H]4O[C@H](CO[C@@H]5O[C@@H](C)[C@H](O)[C@@H](O)[C@H]5O)[C@@H](O)[C@H](O)[C@H]4O)c(OC)c(OC)c3c2=O)cc1`, the MIC (usually the lowest concentration found to suppress growth) was greater than 196 µM in the assay with Escherichia coli, 196 µM (≈ 125 µg/mL) against Pseudomonas aeruginosa, 48.4 µM (≈ 30.8 µg/mL) in the assay with Enterococcus faecalis and 48.4 µM (≈ 30.8 µg/mL) with Staphylococcus aureus.

`COc1ccc(-c2coc3cc(O)c(OC)c(OC)c3c2=O)cc1`: the MIC was 390 µM (≈ 128 µg/mL) against Escherichia coli, 195 µM (≈ 64 µg/mL) in the assay with Pseudomonas aeruginosa, 97.5 µM (≈ 32 µg/mL) against Enterococcus faecalis and 97.5 µM (≈ 32 µg/mL) in the assay on Staphylococcus aureus.

On to `COc1ccc(-c2coc3cc(O[C@@H]4O[C@H](CO[C@@H]5O[C@@H](C)[C@H](O)[C@@H](O)[C@H]5O)[C@@H](O)[C@H](O[C@@H]5O[C@H](CO[C@@H]6O[C@@H](C)[C@H](O)[C@@H](O)[C@H]6O)[C@@H](O)[C@H](O)[C@H]5O)[C@H]4O)c(OC)c(OC)c3c2=O)cc1`, for which the MIC in the assay on Escherichia coli, against Pseudomonas aeruginosa, in the assay on Enterococcus faecalis and against Staphylococcus aureus was greater than 135 µM each time.
